Activity calls are given as the source filed them. The calls are words filed in the database; no cut-off is given here.

In the first assay the test system is L1210. Nature of the assay: Cytotoxicity against mouse L1210 cells after 48 hrs by […] assay. The class given is functional, cell-based. Conditions: L1210, 48 h. The procedure, abridged: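 L1210 cells grown in RPMI 1640 plus 10% fetal calf serum, 2 mM L-glutamine, penicillin/streptomycin, 10 mM HEPES (pH 7.4); exposed 48 h to nine serial drug dilutions in triplicate; microculture tetrazolium read-out; IC50 = concentration halving optical density versus untreated controls; mean of 2 independent experiments.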
As a reminder, the IC50 is the concentration that gives 50% inhibition. Consider `CC(=O)O[C@@H]1c2cc3ccc(=O)oc3cc2OC(C)(C)[C@H]1Br` (racemic), for which the IC50 was over 100 µM.

`CC1(C)Oc2cc3oc(=O)ccc3cc2[C@@H](O)[C@@H]1Br` (racemic) showed a half-inhibitory concentration (IC50) of over 100 µM. In turn, `CC(=O)OC1CC(C)(C)Oc2ccc3ccc(=O)oc3c21` (racemic) returned an IC50 of 24.7 µM. `CC1(C)Oc2cc3oc(=O)ccc3cc2[C@@H](OC(=O)c2ccccc2)[C@@H]1Br` (racemic) registered a 50% inhibitory concentration (IC50) of 36.5 µM. `CC1(C)CC(OC(=O)NCCCl)c2c(ccc3ccc(=O)oc23)O1` (racemic) returned a half-inhibitory concentration (IC50) of 67.2 µM. On to `CC1(C)CC(O)c2cc3ccc(=O)oc3cc2O1` (racemic), for which half-maximal inhibition (IC50) was put at 6.5 µM. On the same count and under the same terms, the value for `CC(=O)O[C@@H]1c2cc3ccc(=O)oc3cc2OC(C)(C)[C@@H]1OC(C)=O` (racemic) was over 100 µM; that for `CC1(C)CC(O)c2c(ccc3ccc(=O)oc23)O1` (racemic) was 0.9 µM.

`CC1(C)CC(OC(=O)c2ccccc2)c2c(ccc3ccc(=O)oc23)O1` (racemic) displayed a concentration for half-maximal inhibition (IC50) of 30.9 µM. Compound `CC1(C)Oc2cc3oc(=O)ccc3cc2[C@@H](O)[C@H]1O` (racemic) displayed a half-inhibitory concentration (IC50) of over 100 µM. Compound `CC1(C)Oc2ccc3ccc(=O)oc3c2[C@H](O)[C@H]1Br` (racemic) displayed a 50% inhibitory concentration (IC50) of over 100 µM.

Consider `CC(=O)OC1CC(C)(C)Oc2cc3oc(=O)ccc3cc21` (racemic), for which inhibition was half-maximal at 5 µM (IC50). `CC(=O)O[C@H]1c2c(ccc3ccc(=O)oc23)OC(C)(C)[C@H]1OC(C)=O` (racemic) returned an IC50 of over 100 µM. With `CC(=O)O[C@H]1c2c(ccc3ccc(=O)oc23)OC(C)(C)[C@@H]1Br` (racemic), inhibition was half-maximal at 60.3 µM (IC50).

In turn, `CC1(C)Oc2ccc3ccc(=O)oc3c2[C@H](O)[C@@H]1O` (racemic) showed a 50% inhibitory concentration (IC50) of over 100 µM. As to `CC1(C)Oc2ccc3ccc(=O)oc3c2[C@H](OC(=O)c2ccccc2)[C@H]1Br` (racemic), half-maximal inhibition (IC50) required 10.3 µM.

`CC1(C)CC(OC(=O)c2ccccc2)c2cc3ccc(=O)oc3cc2O1` (racemic): the half-maximal inhibitory concentration (IC50) is 90.1 µM.

A further assay concerns L1210. The experiment in a line: Cell cycle arrest in mouse L1210 cells by accumulation at G1 phase after 21 hrs by flow cytometry. Format: functional, cell-based.
Settings: not given
In general terms: In flow cytometry, cells or beads pass a laser one at a time.
Consider `CC1(C)CC(O)c2cc3ccc(=O)oc3cc2O1` (racemic), for which the result was inactive.

Consider `CC1(C)CC(O)c2c(ccc3ccc(=O)oc23)O1` (racemic), for which the result was inactive. For the compound `CC(=O)OC1CC(C)(C)Oc2cc3oc(=O)ccc3cc21` (racemic), the outcome was inactive.
